Screening data: PubChem BioAssay, several laboratories
Hits are enriched below; roughly 3.1% of the tested compounds scored in any of these assays.
NS3 helicase inh = inhibitors of Hepatitis C virus NS3 helicase; NS3 helicase DNA unwinding, Cy5 molecular beacon fluorescence; 290,000 compounds, 0.56% hits; inhibition, % at 10.9 µM;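 active means inhibition above the mean of all tested compounds plus 3 SD, set per campaign, cut at about 35% in these data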
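assay system = NS3 helicase fragment of HCV | buffer or medium = MOPS pH 6.5, MgCl2, DTT, Tween20, BSA | timing = 60 min unwinding reaction at 25 °C after ATP addition | signal = Cy5 beacon fluorescence read at start and 1 h | read-out basis = % inhibition of unwinding | control set = low DMSO, high thioflavine S at 110 µM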
PHOSPHO1 inh = inhibitors of human PHOSPHO1 phosphatase; Q8TCT1; recombinant PHOSPHO1, absorbance phosphatase assay; inhibition, % at 13.3 µM; 290,000 compounds, 1.1% hits; AID 1565; in the data active means inhibition above about 60%
Target sequence (Q8TCT1 whole entry, looked up): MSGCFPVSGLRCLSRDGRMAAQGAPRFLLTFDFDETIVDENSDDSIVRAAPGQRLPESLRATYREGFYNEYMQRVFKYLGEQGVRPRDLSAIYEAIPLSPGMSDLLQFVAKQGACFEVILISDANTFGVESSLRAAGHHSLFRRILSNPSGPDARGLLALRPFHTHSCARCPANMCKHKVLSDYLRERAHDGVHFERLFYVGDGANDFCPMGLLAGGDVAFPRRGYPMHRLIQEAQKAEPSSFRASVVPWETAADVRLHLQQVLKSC
UBC9 SUMO inh = blocks human SUMOylation mediated by UBC9. P63279. HTRF SUMOylation assay, SAE1/SAE2 + UBC9, in vitro. inhibition, % at 35 µM. 290,000 compounds, 0.36% hits. AID 2006; in the data active means inhibition above about 50%, passing the limit was not always enough
Target sequence (P63279 whole entry, looked up): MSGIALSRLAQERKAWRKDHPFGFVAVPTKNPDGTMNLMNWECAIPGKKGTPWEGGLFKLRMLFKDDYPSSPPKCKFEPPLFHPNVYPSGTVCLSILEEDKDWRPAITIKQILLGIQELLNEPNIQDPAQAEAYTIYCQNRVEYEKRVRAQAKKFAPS
IMP-1 inh = inhibitors of Pseudomonas aeruginosa IMP-1 metallo-beta-lactamase | purified IMP-1, nitrocefin hydrolysis, epi-absorbance fluorescence | 290,000 compounds, 0.45% hits | inhibition, % at 5.6 µM;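 active means inhibition above the mean plus 3 SD of all compounds in the same screening run, cut at about 4.5% in these data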
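Material – recombinant IMP-1 enzyme, purified · Amount – IMP-1 0.2 nM before substrate addition · Medium – HEPES buffer pH 7.1 with ZnSO4 and Brij 35 · Timing – 25 °C, 15 min preincubation, 25 min reaction · Measured by – plate fluorescence quenching by hydrolysis product, ex 480/em 530 nm · Read-out – percent enzyme inhibition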
core dimer inh = blocks dimerization of HCV core protein | TR-FRET GST/Flag-core106 dimerization, 1536-well | inhibition, % at 5 µM | AID 1899 | 300,000 compounds, 0.33% hits;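 active means inhibition above the mean of all tested compounds plus 3 SD, set per screening campaign, cut at about 45% in these data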
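Material: GST/Flag-tagged HCV core106 proteins. Incubation: 4 h, 22.5 °C incubation. Read-out basis: inhibition (%) from 671 over 617 nm ratio. Measured by: TR-FRET, excitation 340 nm, emission 617 and 671 nm.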
VIM-2 inh = blocks Pseudomonas aeruginosa VIM-2 metallo-beta-lactamase; inhibition, % at 5.6 µM; purified VIM-2, nitrocefin hydrolysis, epi-absorbance fluorescence; 290,000 compounds, 0.89% hits;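 active means inhibition above the mean of all tested compounds plus 3 SD, cutoff set per screening run, cut at about 7.5% in these data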;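 further: red hydrolysis product quenches plate fluorescence so inhibitors raise well fluorescence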
Each line names hits and unclear results; the compound was inactive in the other large screens.

O=C1NCCCC2c3cc(O)c4ccccc4c3OC12N1CCCCC1 (stereo unspecified)	UBC9 SUMO inh 56
CC(Oc1cc(Cl)ccc1Cl)C(=O)N/N=C\c1ccnn1C (stereo unspecified)	none
CCCn1c(C(O)c2ccc(OC)cc2)nc2ccccc21 (stereo unspecified)	none
CC(O)CCC(=O)NNC1=CC(=O)CC(C)(C)C1 (stereo unspecified)	PHOSPHO1 inh 64.2
N=c1c(S(=O)(=O)c2ccc(Br)cc2)cc2c(=O)n3ccccc3nc2n1Cc1ccco1	none (no result: UBC9 SUMO inh)
Cc1ccc(NC(=O)c2ccc3c(c2)C(=O)N(Cc2cccnc2)C3=O)c(C)c1	PHOSPHO1 inh 61
O=C(O)CNC(=O)/C(=C\c1cccc([N+](=O)[O-])c1)NC(=O)c1ccco1	none
O=C1NC(SCCCF)=N/C1=C/c1ccc(-n2cncn2)cc1	none
O=C(c1ccccc1)c1ccc(O)cc1O	IMP-1 inh 12
O=C1/C(=C/c2ccc(N3CCCC3)cc2)NC(=S)N1C1CC1	PHOSPHO1 inh 102.0
O=C(CN1C(=O)NC2(CCCc3ccccc32)C1=O)N1CCCCC1 (stereo unspecified)	none (no result: NS3 helicase inh, PHOSPHO1 inh, UBC9 SUMO inh, IMP-1 inh, VIM-2 inh)
COc1ccc(/C=C2\SC(=S)N(C(Cc3ccccc3)C(=O)O)C2=O)cc1 (stereo unspecified)	none (no result: core dimer inh)
CCOC(=O)Cc1csc(NC(=O)c2c(O)c3c(n(CC(C)C)c2=O)CCCC3)n1	none
COc1ccc(OC)c(CC(NC(C)=O)C(=O)NC2CCN(c3nc(OC)nc(OC)n3)CC2)c1 (stereo unspecified)	none
NS(=O)(=O)c1ccc(N=Nc2c(-c3ccccc3)[nH]n(-c3nc(-c4ccccc4)cs3)c2=O)cc1	core dimer inh 46
C#Cc1ccc([C@@H]2C=C(C(=O)NCc3ccccc3)O[C@H](OCc3ccc(CO)cc3)C2)cc1	core dimer inh 47
COc1ccccc1C1C(C(N)=O)=C(C)Nc2ncnn21 (stereo unspecified)	IMP-1 inh 6.8
CCCSc1nc2cc(C)c(C)cc2n1CC(C)O (stereo unspecified)	none
COc1cc(OC)c(NC(=O)c2ccc3c(SCC(=O)O)c4c(nc3c2)CCCC4)cc1Cl	core dimer inh 47
COC(=O)c1[nH]c2ccccc2c1NC(=O)CN1CCCCCC1	PHOSPHO1 inh 65
Cc1nn(-c2ccccc2)c(C)c1/C=N/NC(=O)CSc1nc2ccccc2c(=O)n1-c1ccc(Br)cc1	core dimer inh 58.9
CC(C)c1ccc(NC(=O)C2CSC3(C)CCC(=O)N23)cc1 (stereo unspecified)	none
Cc1c(-n2c(SCC(=O)O)nnc2-c2ccccc2Br)c(=O)n(-c2ccccc2)n1C	VIM-2 inh 12.2
COc1ccc(-c2cc(C(=O)Nc3ccc(Br)cc3)no2)cc1	IMP-1 inh 20
Cn1cc(Cl)c(-c2n[nH]c(=S)n2-c2ccc(F)cc2)n1	VIM-2 inh 11
CN(CC(=O)Nc1cccc(F)c1)C(=O)c1cccc(S(=O)(=O)N2CC3(C)CC2CC(C)(C)C3)c1 (stereo unspecified)	none (no result: NS3 helicase inh, PHOSPHO1 inh, UBC9 SUMO inh, IMP-1 inh, VIM-2 inh)
Cc1ccc(S(=O)(=O)N2CCCOC2CNC(=O)C(=O)NCCCn2ccnc2)cc1 (stereo unspecified)	none
O=C(CSc1ncc(-c2ccccc2)[nH]1)Nc1ccccc1	none
Fc1ccccc1NC(=S)Nc1cccc2cnccc12	UBC9 SUMO inh 98
CN(C)C(=O)CSc1nc(-c2ccccc2)nc2c1CCCC2	none
CCOc1ccc(-c2cc(C)n3nc(C(N)=O)cc3n2)cc1	core dimer inh 50
CCCCn1c(N)c(N(CCOC)C(=O)CSc2nnc(-c3ccc(F)cc3)n2N)c(=O)[nH]c1=O	none (no result: NS3 helicase inh, PHOSPHO1 inh, UBC9 SUMO inh, IMP-1 inh, VIM-2 inh)
CCc1c(C(C)S(=O)(=O)c2ccc(C)cc2)[nH]c(=O)n1-c1ccc(C)cc1 (stereo unspecified)	PHOSPHO1 inh 89.7
COc1ccc(CNC(=O)CN(c2cc(C)cc(C)c2)S(=O)(=O)c2c(C)[nH]c(=O)[nH]c2=O)cc1	PHOSPHO1 inh 64
CCCc1cc(=O)[nH]c(SCC(=O)N2N=C(c3ccc(Cl)cc3)CC2c2ccco2)n1 (stereo unspecified)	none
Cc1ccc(-c2nn(-c3cccc(F)c3)cc2CN2CCN(c3ccccn3)CC2)o1	none
CCCc1nnc(NC(=O)CN2C(=O)c3ccccc3C2=O)s1	PHOSPHO1 inh 85.8
Cc1ccc(C2C(C(=O)c3cccs3)=C(O)C(=O)N2c2nnc(C)s2)cc1 (stereo unspecified)	IMP-1 inh 19.7, VIM-2 inh 19.5
